Source: ChEMBL document CHEMBL1153420, “Discovery of novel 1-azoniabicyclo[2.2.2]octane muscarinic acetylcholine receptor antagonists” (J Med Chem, 2009)
pIC50, pKi: −log10 of the molar value. Calls of active or inactive are those of the source. No cut-off for these calls is given here.

Legend:
[1] = target: T1, Muscarinic acetylcholine receptor M3 (Homo sapiens, UniProt P20309); test: Antagonist activity at human cloned muscarinic M3 receptor expressed in CHO cells assessed as inhibition of acetylcholine-induced calcium mobilization by single concentration kinetic based-FLIPR assay; assay type: functional, cell-based; conditions: read-out: pA2 (converted)
Target sequence in this assay (P20309 whole entry): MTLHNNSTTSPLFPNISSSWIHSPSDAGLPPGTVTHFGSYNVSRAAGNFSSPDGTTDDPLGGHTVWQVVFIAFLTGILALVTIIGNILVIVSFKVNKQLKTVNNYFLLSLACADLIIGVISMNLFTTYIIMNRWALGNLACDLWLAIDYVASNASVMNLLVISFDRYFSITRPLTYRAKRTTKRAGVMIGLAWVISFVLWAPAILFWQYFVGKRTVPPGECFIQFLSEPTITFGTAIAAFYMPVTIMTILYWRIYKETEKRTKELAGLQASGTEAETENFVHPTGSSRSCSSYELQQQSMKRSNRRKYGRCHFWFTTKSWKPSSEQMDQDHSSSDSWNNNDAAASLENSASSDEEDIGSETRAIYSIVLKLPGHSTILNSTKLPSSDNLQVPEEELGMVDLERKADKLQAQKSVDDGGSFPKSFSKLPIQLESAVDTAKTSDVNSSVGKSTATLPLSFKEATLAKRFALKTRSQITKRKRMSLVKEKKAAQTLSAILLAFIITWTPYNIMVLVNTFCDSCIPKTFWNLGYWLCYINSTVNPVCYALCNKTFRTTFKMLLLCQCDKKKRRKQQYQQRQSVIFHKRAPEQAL

[2] = target: T1, Muscarinic acetylcholine receptor M3; test: Antagonist activity at human cloned muscarinic M3 receptor expressed in CHO cells assessed as inhibition of acetylcholine-induced calcium mobilization by FLIPR assay; assay type: functional, cell-based
Target sequence in this assay (P20309 whole entry): as above

Mus musculus [3] = test: Inhibition of methacholine-induced bronchoconstriction in intranasally single dosed conscious BALB/c mouse assessed as time to 50% loss of maximum protection at 0.5 ug by plethysmography; assay type: functional
Outline: (§1)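 Conscious mice dosed intranasally in 50 µL vehicle (10% DMSO), then methacholine challenge; barometric plethysmography measured enhanced pause (Penh) at times from 15 min to 96 h after dosing; duration taken as time to 50% loss of maximum protection.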

[4] = Clearance in rat plasma at 3.5 mg/kg, iv; assay type: ADME, organism-based; design: dose 3.5 mg/kg, route intravenous
Outline: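 Systemic plasma clearance in rat after intravenous dosing.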

[5] = target: T1, Muscarinic acetylcholine receptor M3; test: Antagonist activity at human muscarinic M3 receptor assessed as inhibition of carbachol-induced bronchus contraction; assay type: functional; conditions: read-out: pA2 (converted)
Target sequence in this assay (P20309 whole entry): as above

[6] = target: T1, Muscarinic acetylcholine receptor M3; test: Antagonist activity at human muscarinic M3 receptor assessed as offset time for 50% of carbachol-induced human bronchus contraction to return at 10 nM; assay type: functional
Outline: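 Human bronchial strips (primary, secondary or tertiary airways, obtained at autopsy) were mounted in organ baths on force-displacement transducers. Strips were preincubated 2 h with 10 nM antagonist, then given increasing carbachol to […]. Antagonist was then removed and tissue superfused with carbachol-containing buffer while tension recovery was tracked. The result is minutes to 50% reversal of blockade (off t50).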
Target sequence in this assay (P20309 whole entry, looked up): as the sequence (P20309 whole entry) above

[7] = target: T2, Muscarinic acetylcholine receptor M1 (Homo sapiens, UniProt P11229); test: Antagonist activity at human cloned muscarinic M1 receptor expressed in CHO cells assessed as inhibition of acetylcholine-induced calcium mobilization by single concentration kinetic based-FLIPR assay; assay type: functional, cell-based; conditions: read-out: pA2 (converted)
T2 sequence (P11229 whole entry): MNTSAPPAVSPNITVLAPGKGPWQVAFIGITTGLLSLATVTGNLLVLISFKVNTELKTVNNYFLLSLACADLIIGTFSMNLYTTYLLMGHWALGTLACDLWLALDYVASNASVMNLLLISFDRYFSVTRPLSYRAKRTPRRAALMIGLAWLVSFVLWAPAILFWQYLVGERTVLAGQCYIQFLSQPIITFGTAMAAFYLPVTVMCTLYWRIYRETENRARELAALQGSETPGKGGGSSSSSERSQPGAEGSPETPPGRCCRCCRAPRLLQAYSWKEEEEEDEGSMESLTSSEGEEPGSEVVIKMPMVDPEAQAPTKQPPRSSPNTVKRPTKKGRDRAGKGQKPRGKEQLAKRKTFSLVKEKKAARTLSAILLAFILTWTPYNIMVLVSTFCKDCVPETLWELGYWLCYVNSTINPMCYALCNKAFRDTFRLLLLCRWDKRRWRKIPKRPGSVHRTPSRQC

[8] = target: T1, Muscarinic acetylcholine receptor M3; test: Displacement of [3H]N-methyl scopolamine from human cloned muscarinic M3 receptor expressed in CHO cells coexpressing Gqi5 by scintillation proximity assay; assay type: cell-based
Target sequence in this assay (P20309 whole entry): as the sequence (P20309 whole entry) above

[9] = target: T3, Muscarinic acetylcholine receptor M2 (Homo sapiens, UniProt P08172); test: Antagonist activity at human cloned muscarinic M2 receptor expressed in CHO cells assessed as inhibition of acetylcholine-induced calcium mobilization by single concentration kinetic based-FLIPR assay; assay type: functional, cell-based; conditions: read-out: pA2 (converted)
T3 sequence (P08172 whole entry): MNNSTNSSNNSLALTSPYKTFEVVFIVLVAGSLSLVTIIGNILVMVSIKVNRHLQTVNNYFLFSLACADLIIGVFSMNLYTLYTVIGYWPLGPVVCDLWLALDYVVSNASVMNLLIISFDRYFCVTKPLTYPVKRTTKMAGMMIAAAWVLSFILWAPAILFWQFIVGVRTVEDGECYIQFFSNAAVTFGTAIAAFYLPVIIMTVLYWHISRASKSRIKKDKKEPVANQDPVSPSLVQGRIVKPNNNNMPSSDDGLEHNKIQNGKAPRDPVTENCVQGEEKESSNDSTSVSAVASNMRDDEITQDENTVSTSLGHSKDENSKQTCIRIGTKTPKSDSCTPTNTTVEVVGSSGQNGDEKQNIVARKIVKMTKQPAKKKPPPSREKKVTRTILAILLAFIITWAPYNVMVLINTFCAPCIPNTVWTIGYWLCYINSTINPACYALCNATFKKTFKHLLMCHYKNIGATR

Mus musculus [10] = test: Inhibition of methacholine-induced bronchoconstriction in intranasally single dosed conscious BALB/c mouse by plethysmography; assay type: functional
[11] = target: T3, Muscarinic acetylcholine receptor M2; test: Displacement of [3H]N-methyl scopolamine from human cloned muscarinic M2 receptor expressed in CHO cells coexpressing Gqi5 by scintillation proximity assay; assay type: cell-based
Outline: (§2)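 Scintillation proximity assay on membranes from CHO cells expressing human M1, M2 or M3 receptors, competing against 0.5 nM [3H]-N-methyl scopolamine; Ki reported as mean of three independent assays.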

[12] = target: T1, Muscarinic acetylcholine receptor M3; test: Antagonist activity at human cloned muscarinic M3 receptor expressed in CHO cells assessed as reversible inhibition of acetylcholine-induced calcium mobilization for 90 mins measured after 180 mins of washout period by FLIPR assay; assay type: functional, cell-based
Outline: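 CHO cells expressing cloned human M3 receptors were incubated 90 min with vehicle or 1.0, 10 or 100 nM compound, then washed out for 180 min with 18 buffer changes. Cells were then stimulated with ACh, and calcium mobilization was read by FLIPR. Reversibility was judged from ACh concentration-response curves against no-drug levels.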
Target sequence in this assay (P20309 whole entry, looked up): as the sequence (P20309 whole entry) above

[13] = target: T2, Muscarinic acetylcholine receptor M1; test: Displacement of [3H]N-methyl scopolamine from human cloned muscarinic M1 receptor expressed in CHO cells coexpressing Gqi5 by scintillation proximity assay; assay type: cell-based; outline: as §2
Mus musculus [14] = test: Inhibition of methacholine-induced bronchoconstriction in intranasally single dosed conscious BALB/c mouse assessed as time to 50% loss of maximum protection at 0.05 ug by plethysmography; assay type: functional; outline: as §1
[15] = Clearance in rat plasma at 0.5 mg/kg, iv; assay type: ADME, organism-based; design: dose 0.5 mg/kg, route intravenous
Outline: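 Rats received a single intravenous dose of 0.5 mg/kg; systemic plasma clearance was reported in ml/min/kg.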

Structure (SMILES) | Kb [1] [nM] | pIC50 [2] | also measured
OC(c1ccccc1)(c1ccccc1)C12CC[N+](CCCCOc3ccccc3)(CC1)CC2 | 10 | 8.02 | –
CC(C)(C)c1ccc(COCC[N+]23CCC(C(O)(c4ccccc4)c4ccccc4)(CC2)CC3)cc1 | – | 7.41 | –
OC(c1ccccc1)(c1ccccc1)C1CN2CCC1CC2 (stereo not drawn) | – | 5.96 | –
OC(c1ccccc1)(c1ccccc1)C1CC2CCN1CC2 (stereo not drawn) | – | 5.18 | –
OC(c1ccccc1)(c1ccccc1)C12CC[N+](CCOCc3ccc(Br)cc3)(CC1)CC2 | 0.0398 | > 8.00 | –
C[N+]12CCC(C(O)(c3ccccc3)c3ccccc3)(CC1)CC2 | – | 6.03 | –
OC(c1ccccc1)(c1ccccc1)C12CC[N+](CCCOc3ccccc3)(CC1)CC2.[Br-] | – | > 8.00 | Activity (Mus musculus [3]): 34 h; clearance [4]: 37 mL/min/kg; Kb [5]: 1.26 nM; Activity [6]: 57 min; Kb [7]: 3.16 nM; pKi [8]: 9.89; Kb [9]: 1.26 nM; ED50 (Mus musculus [10]): 0.08 µg; pKi [11]: 9.03; Activity [12]: inactive; pKi [13]: 9.19
OC(c1ccccc1)(c1ccccc1)C12CC[N+](CCOCc3cccc(Br)c3)(CC1)CC2 | 0.126 | > 8.00 | –
CCC[N+]12CCC(C(O)(c3ccccc3)c3ccccc3)(CC1)CC2 | – | 6.68 | –
COCC[N+]12CCC(C(O)(c3ccccc3)c3ccccc3)(CC1)CC2 | – | 7.52 | –
OC(c1ccccc1)(c1ccccc1)C12CC[N+](CCOCc3ccc(F)cc3)(CC1)CC2 | 0.0794 | > 8.00 | –
COc1ccc(C(O)(c2ccc(OC)cc2)C23CC[N+](CCOCc4ccccc4)(CC2)CC3)cc1 | – | 7.44 | –
COc1cccc(COCC[N+]23CCC(C(O)(c4ccccc4)c4ccccc4)(CC2)CC3)c1 | 2 | > 8.00 | –
OC(c1ccccc1)(c1ccccc1)C12CC[N+](CCc3ccccc3)(CC1)CC2 | – | 7.06 | –
OCCC[N+]12CCC(C(O)(c3ccccc3)c3ccccc3)(CC1)CC2 | – | 4.53 | –
OC(c1ccccc1)(c1ccccc1)C12CC[N+](CCOCc3ccccc3Br)(CC1)CC2 | 3.16 | 7.66 | –
CCCC[N+]12CCC(C(O)(c3ccccc3)c3ccccc3)(CC1)CC2 | – | 6.87 | –
Cc1ccccc1COCC[N+]12CCC(C(O)(c3ccccc3)c3ccccc3)(CC1)CC2 | 3.98 | 7.89 | –
N#Cc1ccccc1COCC[N+]12CCC(C(O)(c3ccccc3)c3ccccc3)(CC1)CC2 | – | 5.27 | –
COc1cccc(C(O)(c2cccc(OC)c2)C23CC[N+](CCOCc4ccccc4)(CC2)CC3)c1 | – | 7.77 | –
CC[N+]12CCC(C(O)(c3ccccc3)c3ccccc3)(CC1)CC2 | – | 6.98 | –
OC(c1ccccc1)(c1ccccc1)C12CC[N+](CCOCc3ccc(Cl)cc3)(CC1)CC2 | 0.0631 | > 8.00 | –

Structure (SMILES) | Kb [1] [nM] | pIC50 [2] | also measured
NCC[N+]12CCC(C(O)(c3ccccc3)c3ccccc3)(CC1)CC2 | 0.398 | 6.07 | –
N#CC(c1ccccc1)(c1ccccc1)C12CC[N+](CCOCc3ccccc3)(CC1)C2 | 0.501 | > 8.00 | –
OC(c1ccccc1)(c1ccccc1)C12CC[N+](CCOCc3cccc(F)c3)(CC1)CC2 | 0.0251 | > 8.00 | –
Cc1ccc(COCC[N+]23CCC(C(O)(c4ccccc4)c4ccccc4)(CC2)CC3)cc1 | 0.0398 | > 8.00 | –
OCC[N+]12CCC(C(O)(c3ccccc3)c3ccccc3)(CC1)CC2 | – | 6.31 | –
OC(c1ccccc1)(c1ccccc1)C12CC[N+](CCOCc3ccccc3)(CC1)C2 | 0.398 | > 8.00 | –
OC(CC1CN2CCC1CC2)(c1ccccc1)c1ccccc1 (stereo not drawn) | – | 6.84 | –
OC(c1ccccc1)(c1ccccc1)C12CC[N+](CCOc3ccccc3)(CC1)CC2 | 0.794 | > 8.00 | –
OC(c1ccccc1)(c1ccccc1)C12CC[N+](CCCCc3ccccc3)(CC1)CC2 | 0.501 | > 8.00 | –
N#Cc1ccc(COCC[N+]23CCC(C(O)(c4ccccc4)c4ccccc4)(CC2)CC3)cc1 | 0.398 | > 8.00 | –
Cc1ccc(C(O)(c2ccc(C)cc2)C23CC[N+](CCOCc4ccccc4)(CC2)CC3)cc1 | – | 7.92 | –
OC(c1ccccc1)(c1ccccc1)C12CC[N+](CC3CC3)(CC1)CC2 | – | 5.71 | –
OC(c1ccccc1)(c1ccccc1)C12CCN(CC1)CC2 | – | 5.97 | –
OC(c1cccc(F)c1)(c1cccc(F)c1)C12CC[N+](CCOCc3ccccc3)(CC1)CC2 | 0.251 | > 8.00 | –
COCCC[N+]12CCC(C(O)(c3ccccc3)c3ccccc3)(CC1)CC2 | – | 6.08 | –
Cc1cccc(COCC[N+]23CCC(C(O)(c4ccccc4)c4ccccc4)(CC2)CC3)c1 | 0.1 | > 8.00 | –
OC(c1ccccc1)(c1ccccc1)C12CC[N+](CCCCCOc3ccccc3)(CC1)CC2 | – | 6.51 | –
OC(c1ccc(F)cc1)(c1ccc(F)cc1)C12CC[N+](CCOCc3ccccc3)(CC1)CC2 | 0.0631 | > 8.00 | –
OC(c1ccccc1)(c1ccccc1)C12CC[N+](CCOCc3ccccc3F)(CC1)CC2 | 0.0398 | > 8.00 | –
OC(c1ccccc1)(c1ccccc1)C12CC[N+](CCOCc3ccccc3)(CC1)CC2.[Br-] [UMECLIDINIUM BROMIDE] | – | – | Activity (Mus musculus [14]): >48 h; Activity [6]: 145 min; clearance [15]: 92 mL/min/kg; Kb [7]: 0.316 nM; Kb [9]: 0.0316 nM; ED50 (Mus musculus [10]): 0.02 µg; pKi [11]: 9.82; Activity [12]: Active; pKi [13]: 9.80
OC(CC1C[N+]2(CCc3ccccc3)CCC1CC2)(c1ccccc1)c1ccccc1 (stereo not drawn) | – | 6.91 | –
OC(c1ccccc1)(c1ccccc1)C1C[N+]2(CCc3ccccc3)CCC1CC2 (stereo not drawn) | – | 5.55 | –
